Measurements taken from ChEMBL document CHEMBL3045963, “Synthesis of nalidixic acid based hydrazones as novel pesticides” (2010).
≈ marks a conversion by molar mass, not a printed value.

What was measured:
Type in all cases: functional
Callosobruchus maculatus = experiment: Insecticidal activity against adult Callosobruchus maculatus assessed as mortality at 0.1% at 27 +/-1 degC after 24 hr by contact based film residue method
Summary of the method: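 Lab-reared adults, 2-5 days old, exposed to a dry film: 1 mL of 0.1% compound solution in dichloromethane is swirled in a 90 mm Petri plate and dried 3-5 min. Ten adults per plate are held at 27 ± 1 °C and 70% RH. Mortality is scored at 24 h, with no response to touch counted as dead. Triplicates, solvent control, malathion reference.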

Spodoptera litura [1] = experiment: Insecticidal activity against third-instar larval stage of Spodoptera litura assessed as mortality at 0.1% applied topically on the ventral side of the larvae measured after 24 hr by contact method
Summary of the method: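 Field-collected larvae are reared in the lab at 27 ± 1 °C and 70% RH. Two microliters of a 0.1% dichloromethane solution is applied to the ventral side. Ten treated larvae are kept per glass bottle and fed fresh castor leaves. Mortality is recorded at 24 h. Triplicate, solvent control.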

Spodoptera litura [2] = experiment: Insecticidal activity against third-instar larval stage of prestarved Spodoptera litura in castor leaf assessed as mortality at 0.1% treated for 2 secs before larval infestation measured after 24 hr by feeding method
Summary of the method: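 Castor leaf is dipped 2 s in 0.1% compound solution, air-dried, and placed on moist filter paper in 9 cm Petri plates. Larvae starved 4 h beforehand are released singly, one per plate. Thirty replicates per treatment, solvent control. Mortality is scored after 24 h.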

Fusarium oxysporum = experiment: Fungicidal activity against Fusarium oxysporum by poisoned food technique; conditions: read-out: ED50 (the source's name)
Alternaria porri = experiment: Fungicidal activity against Alternaria porri by poisoned food technique; conditions: read-out: ED50 (the source's name)
Rhizoctonia solani = experiment: Fungicidal activity against Rhizoctonia solani by poisoned food technique; conditions: read-out: ED50 (the source's name)
Macrophomina phaseolina = experiment: Fungicidal activity against Rhizoctonia bataticola by poisoned food technique; conditions: read-out: ED50 (the source's name)
Athelia rolfsii = experiment: Fungicidal activity against Athelia rolfsii by poisoned food technique; conditions: Agroathelia rolfsii; read-out: ED50 (the source's name)
Tribolium castaneum = experiment: Insecticidal activity against adult Tribolium castaneum (red flour beetle) in compound pre-treated green gram grains assessed as mortality at 20 mg/kg after 48 hr by feeding based residue method; conditions: in Vigna radiata
Summary of the method: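 Green gram grains are treated with compound in dichloromethane (0.6 mg in 5 mL) at 20 mg active ingredient per kg grain (0.002%). Ten adults are released onto 10 g of treated grain in a plastic box. Mortality is recorded after 48 h. Triplicate, solvent-treated control.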

Row | Compound | mortality (Callosobruchus maculatus) | mortality (Spodoptera litura [1]) | mortality (Spodoptera litura [2]) | EC50 (Fusarium oxysporum) | EC50 (Alternaria porri) | EC50 (Rhizoctonia solani) | EC50 (Macrophomina phaseolina) | EC50 (Athelia rolfsii) | mortality at 20 mg/kg (Tribolium castaneum)
1 | CCn1cc(C(=O)N/N=C/c2cccc3ccccc23)c(=O)c2ccc(C)nc21 | 0% | 10% | 90% | 134 µg/mL (≈ 350 µM) | 115 µg/mL (≈ 300 µM) | 226 µg/mL (≈ 589 µM) | 316 µg/mL (≈ 821 µM) | 259 µg/mL (≈ 674 µM) | –
2 | CCn1cc(C(=O)N/N=C/c2ccc(C(C)C)cc2)c(=O)c2ccc(C)nc21 | 20% | – | 10% | 277 µg/mL (≈ 736 µM) | 124 µg/mL (≈ 331 µM) | 252 µg/mL (≈ 671 µM) | 453 µg/mL (≈ 1200 µM) | 464 µg/mL (≈ 1230 µM) | –
3 | CCn1cc(C(=O)N/N=C/c2ccccc2C)c(=O)c2ccc(C)nc21 | 10% | – | 0% | 129 µg/mL (≈ 369 µM) | 109 µg/mL (≈ 313 µM) | 408 µg/mL (≈ 1170 µM) | 533 µg/mL (≈ 1530 µM) | 346 µg/mL (≈ 993 µM) | –
4 | CCn1cc(C(=O)N/N=C/c2c3ccccc3cc3ccccc23)c(=O)c2ccc(C)nc21 | 10% | 10% | 20% | 222 µg/mL (≈ 511 µM) | 151 µg/mL (≈ 348 µM) | 374 µg/mL (≈ 861 µM) | 390 µg/mL (≈ 897 µM) | 429 µg/mL (≈ 986 µM) | 15%
5 | CCn1cc(C(=O)N/N=C/c2cccc(OC)c2)c(=O)c2ccc(C)nc21 | 10% | – | 10% | 63.1 µg/mL (≈ 173 µM) | 57.6 µg/mL (≈ 158 µM) | 157 µg/mL (≈ 432 µM) | 210 µg/mL (≈ 575 µM) | 242 µg/mL (≈ 665 µM) | –
6 | CCn1cc(C(=O)N/N=C/c2ccccc2[N+](=O)[O-])c(=O)c2ccc(C)nc21 | 60% | 30% | 100% | 169 µg/mL (≈ 445 µM) | 71.3 µg/mL (≈ 188 µM) | 329 µg/mL (≈ 866 µM) | 610 µg/mL (≈ 1610 µM) | 655 µg/mL (≈ 1730 µM) | 20%
7 | CCn1cc(C(=O)N/N=C/c2ccc(OC)cc2OC)c(=O)c2ccc(C)nc21 | 12% | 10% | 100% | 176 µg/mL (≈ 447 µM) | 131 µg/mL (≈ 332 µM) | 188 µg/mL (≈ 477 µM) | 382 µg/mL (≈ 969 µM) | 375 µg/mL (≈ 950 µM) | –
8 | CC1(C)C(C=C(Cl)Cl)C1C(=O)OC(C#N)c1cccc(Oc2ccccc2)c1 (stereo not drawn) [ALPHA-CYPERMETHRIN] | – | – | 100% | – | – | – | – | – | –
9 | CCn1cc(C(=O)N/N=C/c2ccc(O)c(OC)c2)c(=O)c2ccc(C)nc21 | 20% | 20% | 100% | 377 µg/mL (≈ 991 µM) | 128 µg/mL (≈ 337 µM) | 317 µg/mL (≈ 833 µM) | 528 µg/mL (≈ 1390 µM) | 460 µg/mL (≈ 1210 µM) | –
10 | CCn1cc(C(=O)N/N=C/c2ccc(O)cc2)c(=O)c2ccc(C)nc21 | 40% | 10% | 70% | 181 µg/mL (≈ 517 µM) | 146 µg/mL (≈ 416 µM) | 330 µg/mL (≈ 943 µM) | 308 µg/mL (≈ 878 µM) | 364 µg/mL (≈ 1040 µM) | –
11 | CCn1cc(C(=O)N/N=C/c2cccc(Cl)c2)c(=O)c2ccc(C)nc21 | 10% | – | 90% | 132 µg/mL (≈ 358 µM) | 98.8 µg/mL (≈ 268 µM) | 394 µg/mL (≈ 1070 µM) | 504 µg/mL (≈ 1370 µM) | 439 µg/mL (≈ 1190 µM) | –
12 | CCn1cc(C(=O)N/N=C/c2ccc(OC)cc2)c(=O)c2ccc(C)nc21 | 70% | – | 70% | 152 µg/mL (≈ 416 µM) | 121 µg/mL (≈ 332 µM) | 238 µg/mL (≈ 654 µM) | 301 µg/mL (≈ 825 µM) | 320 µg/mL (≈ 879 µM) | 30%
13 | CCn1cc(C(=O)N/N=C/c2cc(OC)c(OC)c(OC)c2)c(=O)c2ccc(C)nc21 | 10% | 10% | 90% | 102 µg/mL (≈ 241 µM) | 79.4 µg/mL (≈ 187 µM) | 174 µg/mL (≈ 409 µM) | 201 µg/mL (≈ 474 µM) | 186 µg/mL (≈ 438 µM) | –
14 | C/C=C/C=N/NC(=O)c1cn(CC)c2nc(C)ccc2c1=O | 0% | – | 60% | 95.4 µg/mL (≈ 320 µM) | 89.8 µg/mL (≈ 301 µM) | 248 µg/mL (≈ 830 µM) | 324 µg/mL (≈ 1090 µM) | 204 µg/mL (≈ 683 µM) | –
15 | CCn1cc(C(=O)N/N=C/c2ccccn2)c(=O)c2ccc(C)nc21 | 10% | – | 100% | 79.1 µg/mL (≈ 236 µM) | 77.3 µg/mL (≈ 230 µM) | 170 µg/mL (≈ 508 µM) | 372 µg/mL (≈ 1110 µM) | 198 µg/mL (≈ 590 µM) | –
16 | CCn1cc(C(=O)N/N=C/c2ccc([N+](=O)[O-])cc2)c(=O)c2ccc(C)nc21 | 10% | 10% | 90% | 125 µg/mL (≈ 330 µM) | 70.1 µg/mL (≈ 185 µM) | 226 µg/mL (≈ 595 µM) | 575 µg/mL (≈ 1520 µM) | 464 µg/mL (≈ 1220 µM) | –
